Data on nine molecules can be found in ChEMBL document CHEMBL2169759, “A new class of selective and potent 7-dehydrocholesterol reductase inhibitors” (J Med Chem, 2012).

The target of series [1] is T1, 7-dehydrocholesterol reductase (Homo sapiens) (UniProt Q9UBM7).
T1 sequence (whole entry): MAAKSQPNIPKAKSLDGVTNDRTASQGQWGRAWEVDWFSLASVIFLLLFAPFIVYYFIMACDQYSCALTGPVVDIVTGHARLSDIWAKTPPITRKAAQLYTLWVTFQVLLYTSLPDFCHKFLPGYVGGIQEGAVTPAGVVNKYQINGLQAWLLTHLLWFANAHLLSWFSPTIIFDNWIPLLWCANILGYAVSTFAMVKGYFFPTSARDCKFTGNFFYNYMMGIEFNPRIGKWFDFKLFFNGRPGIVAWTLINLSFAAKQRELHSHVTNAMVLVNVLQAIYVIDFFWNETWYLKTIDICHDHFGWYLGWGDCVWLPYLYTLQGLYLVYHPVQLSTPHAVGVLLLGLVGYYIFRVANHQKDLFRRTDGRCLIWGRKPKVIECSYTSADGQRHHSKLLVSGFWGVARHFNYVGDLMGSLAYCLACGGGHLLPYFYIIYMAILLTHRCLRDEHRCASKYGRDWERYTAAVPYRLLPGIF
The experiment in a line: Ratio of BM15.766 IC50 to compound IC50 for […]-mediated cholesterol biosynthesis in human HL60 cells. Type of series: cell-based. To be noted: HL-60.

Series [2] has as its target T2, 7-dehydrocholesterol reductase (Homo sapiens, UniProt Q9UBM7).
T2 sequence (Q9UBM7 whole entry): T1 sequence (whole entry)
The series is described as follows: Inhibition of […]-mediated cholesterol biosynthesis in human HL60 cells assessed as inhibition of 2-[13C]acetate after 24 hrs GC/MS analysis. It is filed as cell-based, HL-60. In a few lines:
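Whole-cell cholesterol synthesis in HL-60 cells, 24 h with inhibitor and sodium 2-¹³C-acetate; six concentrations plus blank, in triplicate. Newly made labeled cholesterol (m/z 372–379, 462–469) measured by GC-MS against cholestane and normalized to Bradford protein. % inhibition against untreated control fitted to a variable-slope sigmoid, bottom fixed at 0, giving IC50; BM 15.766 as reference.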

The target of series [3] is T1, 7-dehydrocholesterol reductase (Homo sapiens). The series is described as follows: Inhibition of 7-dehydrocholesterol reductase in human HL60 cells assessed as accumulation of 7-dehydrocholesterol at 1 uM after 24 hrs by GC/MS analysis. It is filed as cell-based. The note with it: HL-60. In a few lines:
(§1)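 HL-60 cells (1 × 10⁶) in lipid-free HL-60 medium given inhibitor at 50 μM or 1 μM (ethanol blank) for 24 h at 37 °C, 5% CO2. Pellet saponified in 1 M NaOH, 1 h at 70 °C, then TBME microextraction with cholestane internal standard. GC-MS sterol pattern compared with blanks and with AY 9944 and BM 15.766 references.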

Series [4] has as its system Yarrowia lipolytica. The experiment in a line: Antifungal activity against Yarrowia lipolytica DSM 1345 after 48 hrs. Type of series: organism-based. The note with it: in vivo. In a few lines: (§2)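 MIC against the yeast strains determined according to DIN 58940-84; clotrimazole as positive control.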
The test system of series [5] is Saccharomyces cerevisiae. The experiment in a line: Antimicrobial activity against Saccharomyces cerevisiae DSM 1333 after 48 hrs. Type of series: organism-based. To be noted: in vivo. In a few lines:
as §2

In series [6] the test system is Nakaseomyces glabratus. The series is described as follows: Antifungal activity against Candida glabrata DSM 11226 after 48 hrs. It is filed as organism-based. The note with it: in vivo. In a few lines: as §2
Series [7] concerns Yarrowia lipolytica. The experiment in a line: Antifungal activity against Yarrowia lipolytica DSM 1345 after 36 hrs by disc diffusion method. It is filed as organism-based. To be noted: in vivo.
In series [8] the test system is Saccharomyces cerevisiae. The series is described as follows: Antifungal activity against Saccharomyces cerevisiae DSM 1333 after 36 hrs by disc diffusion method. Type of series: organism-based. To be noted: in vivo.
Series [9] deals with Nakaseomyces glabratus. The series is described as follows: Antifungal activity against Candida glabrata DSM 11226 after 36 hrs by disc diffusion method. It is filed as organism-based. The note with it: in vivo.
Series [10] is described as follows: Antifungal activity against Aspergillus brasiliensis DSM 1988 after 36 hrs by disc diffusion method.
Series [11] in a line: Antibacterial activity against Streptococcus entericus DSM 14446 after 36 hrs by disc diffusion method.
Series [12] can be described thus: Antibacterial activity against Staphylococcus equorum DSM 20675 after 36 hrs by disc diffusion method.
Series [13] is described as follows: Antibacterial activity against Pseudomonas antimicrobica DSM 8361 after 36 hrs by disc diffusion method. To be noted: burkholderia gladioli.
The subject of the next series is Escherichia coli. The experiment in a line: Antibacterial activity against Escherichia coli DSM 426 after 36 hrs by disc diffusion method. Type of series: organism-based. The note with it: in vivo.
The next series relates to HL-60. The series is described as follows: Cytotoxicity against human HL60 cells after 24 hrs by MTT assay. Type of series: cell-based. To be noted: HL-60, 24 h. In a few lines:
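MTT colorimetric assay on HL-60 promyelocytic leukemia cells (RPMI 1640, 10% FBS, no antibiotics, 37 °C, 5% CO2) as a preliminary screen for unspecific cytotoxicity; cisplatin as reference.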

Series [14] is described as follows: Antifungal activity against Hyphopichia burtonii DSM 70663 after 36 hrs by disc diffusion method.
Series [15] has as its target 3-beta-hydroxysteroid-Delta(8),Delta(7)-isomerase (Homo sapiens) (UniProt Q15125). The experiment in a line: Inhibition of delta8,7-isomerase in human HL60 cells assessed as accumulation of zymostenol at 50 uM after 24 hrs by GC/MS analysis. Type of series: cell-based. To be noted: HL-60. In a few lines:
as §1

The target is the same in series [16]. The experiment in a line: Inhibition of delta8,7-isomerase in human HL60 cells assessed as accumulation of zymostenol at 1 uM after 24 hrs by GC/MS analysis. Type of series: cell-based. The note with it: HL-60. The essentials:
as §1

The target of series [17] is T1, 7-dehydrocholesterol reductase (Homo sapiens). The series is described as follows: Inhibition of 7-dehydrocholesterol reductase in human HL60 cells assessed as accumulation of 7-dehydrocholesterol at 50 uM after 24 hrs by GC/MS analysis. It is filed as cell-based. To be noted: HL-60. The essentials:
as §1

SMILES strings stand for the structures. Calls of active or inactive are those of the source. The calls are words filed in the database; no cut-off is given here.

3-beta-hydroxysteroid-Delta(8),Delta(7)-isomerase (Homo sapiens), sequence (Q15125 whole entry): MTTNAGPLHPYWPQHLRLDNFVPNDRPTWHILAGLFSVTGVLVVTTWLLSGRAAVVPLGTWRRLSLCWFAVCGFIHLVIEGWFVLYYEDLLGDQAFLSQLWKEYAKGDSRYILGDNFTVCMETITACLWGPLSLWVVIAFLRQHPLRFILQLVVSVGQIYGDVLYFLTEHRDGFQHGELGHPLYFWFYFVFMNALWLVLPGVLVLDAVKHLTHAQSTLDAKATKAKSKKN

On to `COc1cc2c(cc1O)CCN(CCc1ccc(Cl)cc1)C2`, for which the Ratio IC50 in series [1] was 200. For the same molecule, the results for the IC50 (in [2]; with HL-60) were 0.0023 µM and above 50 µM, respectively. Also, in [3], the “7-DHCR inhibition (active/not active)” value is “Active”. Besides, the MIC against Yarrowia lipolytica [4], in the series with Saccharomyces cerevisiae [5] and against Nakaseomyces glabratus [6] was above 20 µg/mL throughout. Besides, the Activity result (with Yarrowia lipolytica [7]; with Saccharomyces cerevisiae [8]; with Nakaseomyces glabratus [9]; in [10]; in series [11]; in series [12]) was “Non-toxic” throughout. Besides, the Activity result (in series [13]; in the series on Escherichia coli; in series [14]) was “Non-toxic” in each case.
Take `COc1ccc(CCN2CCc3cc(OC)c(O)cc3C2)cc1`: the “isomerase inhibition (active/not active)” value in series [15] was “inactive”. Also, in series [16], the “inhibition (active/not active)” value is “inactive”. In series [17], the “7-dehydrocholesterol accumulation (active/not active)” value is “inactive”. Moreover, the “7-DHCR inhibition (active/not active)” value in series [3] is “inactive”. Besides, the MIC in the series with Yarrowia lipolytica [4], in the series on Saccharomyces cerevisiae [5] and with Nakaseomyces glabratus [6] was above 20 µg/mL throughout. The Activity entry (in the series with Yarrowia lipolytica [7]; in the series with Saccharomyces cerevisiae [8]; in the series with Nakaseomyces glabratus [9]; in series [10]; in [11]; in series [12]) was “Non-toxic” each time. Also, the Activity entry (in series [13]; with Escherichia coli; in [14]) was “Non-toxic” each time. In the series with HL-60, the IC50 was above 50 µM.
Regarding `O=C(O)c1ccc(CCN2CCN(C/C=C/c3ccc(Cl)cc3)CC2)cc1`, the IC50 in series [2] came to 0.5 µM.
On to `COc1ccc(CCN2CCc3cc(OC)c(OC)cc3C2)cc1`, for which the “isomerase inhibition (active/not active)” value in [15] was “Active”. Further, in [16], the “inhibition (active/not active)” value is “Active”. Further, in series [17], the “7-dehydrocholesterol accumulation (active/not active)” value was “inactive”. For the same molecule, the “7-DHCR inhibition (active/not active)” value in series [3] is “inactive”. Besides, the MIC in the series on Yarrowia lipolytica [4], against Saccharomyces cerevisiae [5] and with Nakaseomyces glabratus [6] was above 20 µg/mL each time. For the same molecule, the Activity entry (with Yarrowia lipolytica [7]; in the series with Saccharomyces cerevisiae [8]; with Nakaseomyces glabratus [9]; in [10]; in series [11]; in series [12]) was “Non-toxic” throughout. The Activity result (in series [13]; with Escherichia coli; in series [14]) was “Non-toxic” throughout. The molecule also showed a 50% inhibitory concentration (IC50) in the series with HL-60 above 50 µM.
For `COc1ccc(CCN2CCc3cc4c(cc3C2)OCO4)cc1`, the “isomerase inhibition (active/not active)” value in series [15] was “Active”. Further, the “inhibition (active/not active)” value in series [16] is “Active”. Besides, the “7-dehydrocholesterol accumulation (active/not active)” value in series [17] is “inactive”. Moreover, in [3], the “7-DHCR inhibition (active/not active)” value is “inactive”. Moreover, the MIC against Yarrowia lipolytica [4], against Saccharomyces cerevisiae [5] and against Nakaseomyces glabratus [6] was above 20 µg/mL each time. Further, the Activity entry (in the series on Yarrowia lipolytica [7]; with Saccharomyces cerevisiae [8]; with Nakaseomyces glabratus [9]; in series [10]; in [11]; in series [12]) was “Non-toxic” each time. Also, the Activity result (in series [13]; in the series on Escherichia coli; in [14]) was “Non-toxic” throughout. Moreover, the IC50 in the series with HL-60 was above 50 µM.
Take `COc1ccc2c(c1)CCN(CCc1ccccc1)C2`: in [15], the “isomerase inhibition (active/not active)” value is “Active”. Also, in series [16], the “inhibition (active/not active)” value was “Active”. In series [17], the “7-dehydrocholesterol accumulation (active/not active)” value was “inactive”. For the same molecule, the “7-DHCR inhibition (active/not active)” value in series [3] is “inactive”. For the same molecule, the MIC against Yarrowia lipolytica [4], in the series with Saccharomyces cerevisiae [5] and in the series with Nakaseomyces glabratus [6] was above 20 µg/mL in each case. Further, the Activity result (in the series on Yarrowia lipolytica [7]; in the series with Saccharomyces cerevisiae [8]; in the series with Nakaseomyces glabratus [9]; in series [10]; in series [11]; in series [12]) was “Non-toxic” throughout. The Activity result (in series [13]; with Escherichia coli; in series [14]) was “Non-toxic” each time. The molecule also showed an IC50 in the series with HL-60 above 50 µM.
`COc1cc2c(cc1O)CCN(CCc1ccc(OC)c(OC)c1)C2`: the IC50 is 7.3 µM in series [2] and above 50 µM in the series with HL-60. Besides, in [3], the “7-DHCR inhibition (active/not active)” value was “Active”. Also, the MIC in the series on Yarrowia lipolytica [4], against Saccharomyces cerevisiae [5] and against Nakaseomyces glabratus [6] was above 20 µg/mL each time. The Activity result (in the series on Yarrowia lipolytica [7]; with Saccharomyces cerevisiae [8]; in the series on Nakaseomyces glabratus [9]; in series [10]; in series [11]; in [12]) was “Non-toxic” in each case. Besides, the values for the Activity result (in [13]; in the series with Escherichia coli; in series [14]) were “Non-toxic”, “Non-toxic” and “Toxic”, respectively.
`COc1cccc(CCN2CCc3cc(O)c(OC)cc3C2)c1`: the IC50 in series [2] was 0.12 µM; in the series on HL-60 it was above 50 µM. The “7-DHCR inhibition (active/not active)” value in series [3] was “Active”. For the same molecule, the MIC against Yarrowia lipolytica [4], in the series on Saccharomyces cerevisiae [5] and in the series with Nakaseomyces glabratus [6] was above 20 µg/mL in each case. For the same molecule, the Activity entry (in the series with Yarrowia lipolytica [7]; in the series with Saccharomyces cerevisiae [8]; in the series on Nakaseomyces glabratus [9]; in [10]; in series [11]; in [12]) was “Non-toxic” throughout. Moreover, the Activity entry (in series [13]; with Escherichia coli; in series [14]) was “Non-toxic” in each case.
Regarding `COc1ccc(CCN2CCc3cc(OC)ccc3C2)cc1`, the “isomerase inhibition (active/not active)” value in series [15] was “Active”. Moreover, the “inhibition (active/not active)” value in series [16] is “Active”. Further, the “7-dehydrocholesterol accumulation (active/not active)” value in series [17] is “inactive”. The “7-DHCR inhibition (active/not active)” value in [3] was “inactive”. For the same molecule, the MIC in the series on Yarrowia lipolytica [4], in the series with Saccharomyces cerevisiae [5] and in the series with Nakaseomyces glabratus [6] was above 20 µg/mL each time. Further, the Activity result (with Yarrowia lipolytica [7]; in the series with Saccharomyces cerevisiae [8]; in the series on Nakaseomyces glabratus [9]; in series [10]; in [11]; in series [12]) was “Non-toxic” each time. Moreover, the Activity entry (in series [13]; in the series on Escherichia coli; in [14]) was “Non-toxic” throughout. This molecule showed an IC50 in the series on HL-60 above 50 µM.
